Results from ChEMBL document CHEMBL1134641, “Progress toward the development of a safe and effective agent for treating reentrant cardiac arrhythmias: synthesis and evaluation of ibutilide analogues with enhanced metabolic stability and diminished proarrhythmic potential” (2001).

Tests used:
[1] = test system: Canis familiaris; assay: Idioventricular heart rate (IVR) measured in canine 24-h Infarction model at an cumulative intravenous dose of 2.4 uM/kg; assay type: functional, Canis lupus familiaris
Method in brief: (§1)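 Male mongrel dogs (16-22 kg) with LAD permanently ligated in two stages; studied 24 h later. […] given IV in sequential doses to cumulative 0.24, 0.72, 2.4 µmol/kg. Saline controls (n=8) received vehicle, then a single IV 2.4 µmol/kg dose at the end. Measurements taken at baseline and 15 min after each dose. Means ± SEM, paired t-test, p ≤ 0.05.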

[2] = test system: Canis familiaris; assay: Heart rate measured in canine 24-h Infarction model at an cumulative intravenous dose of 2.4 uM/kg; assay type: functional, Canis lupus familiaris; method in brief: as §1
[3] = test system: Canis familiaris; assay: Blood pressure measured in canine 24-h Infarction model at an cumulative intravenous dose of 2.4 uM/kg; assay type: functional, Canis lupus familiaris; method in brief: as §1
[4] = test system: Canis familiaris; assay: Ventricular effective refractory period ([…]) measured in canine just after inducing atrial flutter (AFL) termination by the compound at a dose of 0.6 umol/kg; assay type: functional, Canis lupus familiaris, Heart
Method in brief: (§2)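 Conscious dogs, loosely restrained in a sling, with exteriorized electrode leads, studied 2 weeks after instrumentation. AFL was induced and counted as sustained if it lasted 5 min. Compound in saline given intravenously every 5 min to cumulative 0.024-12.0 µmol/kg. VERP was measured at AFL termination and 3 min after each dose. Results are means ± SEM versus baseline, p ≤ 0.05.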

[5] = test system: Canis familiaris; assay: Atrial effective refractory period (AERP) measured in canine just after inducing atrial flutter (AFL) termination by the compound at a dose of 4.8 uM/kg; assay type: functional, Canis lupus familiaris, Heart
[6] = species: Canis familiaris; assay: Heart Rate measured in canine just after inducing atrial flutter (AFL) termination by the compound; assay type: functional, Canis lupus familiaris
[7] = test system: Canis familiaris; assay: Ventricular effective refractory period ([…]) measured in canine just after inducing atrial flutter (AFL) termination by the compound at a dose of 4.8 uM/kg; assay type: functional, Canis lupus familiaris, Heart; method in brief: as §2
[8] = test system: Canis familiaris; assay: Ventricular effective refractory period ([…]) measured in canine just after inducing atrial flutter (AFL) termination by the compound at a dose of 1.2 uM/kg; assay type: functional, Canis lupus familiaris, Heart; method in brief: as §2
[9] = test system: Canis familiaris; assay: Number of canine in which nonsustained ventricular tachycardia (NSVT) was observed in PES-induced arrhythmias at an single intravenous dose of 2.4 uM/kg; assay type: functional, Canis lupus familiaris, Cardiac ventricle
Method in brief: (§3)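 Male mongrel dogs (16-22 kg) with LAD ligated in two stages, studied 24 h later. Programmed electrical stimulation at baseline and 15 min after each iv dose in saline (cumulative 0.24, 0.72, 2.4 µmol/kg). Saline controls then received a single 2.4 µmol/kg iv dose. Responses scored as NI (≤15 beats), NSVT (>15 beats, ends within 30 s), SVT (>30 s, needing pacing or cardioversion) or VF. A positive response was repeated.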

[10] = test system: Canis familiaris; assay: Heart Rate measured in canine just after inducing atrial flutter (AFL) termination by the compound at a dose of 4.8 uM/kg; assay type: functional, Canis lupus familiaris
[11] = test system: Canis familiaris; assay: Atrial effective refractory period (AEPR) measured in canine 24-h Infarction model at a single intravenous dose of 2.4 uM/kg; assay type: functional, Canis lupus familiaris, Cardiac atrium; method in brief: as §1
[12] = test system: Canis familiaris; assay: Ventricular effective refractory (VEPR) period measured in canine 24-h Infarction model at an cumulative intravenous dose of 2.4 uM/kg; assay type: functional, Canis lupus familiaris, Heart
Method in brief: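 Male mongrel dogs (16-22 kg) with LAD permanently ligated in two stages, studied 24 h after ligation. Compound given in saline (6.0 µmol/mL) as sequential intravenous doses to reach cumulative 0.24, 0.72 and 2.4 µmol/kg. VERP and other measurements taken at baseline and 15 min after each dose. Saline-dosed dogs served as controls. Results are means ± SEM, paired t-test, p ≤ 0.05.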

[13] = test system: Canis familiaris; assay: Number of canine in which nonsustained ventricular tachycardia (NSVT) was observed in PES-induced arrhythmias at an cumulative intravenous dose of 0.72 uM/kg; assay type: functional, Canis lupus familiaris, Cardiac ventricle; method in brief: as §3
[14] = test system: Canis familiaris; assay: Blood pressure measured in canine 24-h Infarction model at a single intravenous dose of 2.4 uM/kg; assay type: functional, Canis lupus familiaris; method in brief: as §1
[15] = species: Canis familiaris; assay: QT interval measured in canine just after inducing atrial flutter (AFL) termination by the compound; assay type: functional, Canis lupus familiaris, Heart
Method in brief: (§4)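 Conscious, sling-restrained dogs with chronically implanted electrodes, studied after 2 weeks of recovery. Sustained AFL (>5 min) induced. Compound in saline given iv every 5 min to cumulative 0.024-12.0 µmol/kg. At AFL termination, HR, QT (paced cycle length 300 ms), AERP and VERP measured. Measurements then taken 3 min after each further dose. Significance p≤0.05 vs baseline.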

[16] = test system: Canis familiaris; assay: Number of canine in which sustained ventricular tachycardia (SVT) was observed in PES-induced arrhythmias at an single intravenous dose of 2.4 uM/kg; assay type: functional, Canis lupus familiaris, Cardiac ventricle; method in brief: as §3
[17] = test system: Canis familiaris; assay: Atrial effective refractory period (AERP) measured in canine just after inducing atrial flutter (AFL) termination by the compound at a dose of 2.4 uM/kg; assay type: functional, Canis lupus familiaris, Heart
[18] = test system: Canis familiaris; assay: Heart Rate measured in canine just after inducing atrial flutter (AFL) termination by the compound at a dose of 0.24 umol/kg; assay type: functional, Canis lupus familiaris
[19] = test system: Canis familiaris; assay: Ventricular effective refractory period ([…]) measured in canine just after inducing atrial flutter (AFL) termination by the compound at a dose of 7.2 uM/kg; assay type: functional, Canis lupus familiaris, Heart; method in brief: as §2
[20] = test system: Canis familiaris; assay: Ventricular MAPD90 measured in canine 24-h Infarction model at an cumulative intravenous dose of 2.4 uM/kg; assay type: functional, Canis lupus familiaris, Heart
Method in brief: (§5)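 Dogs 24 h after two-stage LAD ligation. Compound in saline given iv in sequential doses (cumulative 0.24, 0.72, 2.4 µmol/kg); saline controls then given a single 2.4 µmol/kg iv dose. HR, IVR, BP, QT, spontaneous arrhythmias/min, ERPs and MAPD90 measured at baseline and 15 min after each dose. Means ± SEM, paired t-test, p≤0.05.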

[21] = test system: Canis familiaris; assay: Number of canine in which ventricular fibrillation (VF) was observed in PES-induced arrhythmias at an cumulative intravenous dose of 0.72 uM/kg; assay type: functional, Canis lupus familiaris, Cardiac ventricle; method in brief: as §3
[22] = test system: Canis familiaris; assay: Atrial effective refractory period (AERP) measured in canine just after inducing atrial flutter (AFL) termination by the compound at a dose of 12.0 uM/kg; assay type: functional, Canis lupus familiaris, Heart
[23] = test system: Canis familiaris; assay: Idioventricular heart rate (IVR) measured in canine 24-h Infarction model at an cumulative intravenous dose of 0.72 uM/kg; assay type: functional, Canis lupus familiaris; method in brief: as §1
[24] = test system: Canis familiaris; assay: Number of canine in which sustained ventricular tachycardia (SVT) was observed in PES-induced arrhythmias at an cumulative intravenous dose of 2.4 uM/kg; assay type: functional, Canis lupus familiaris, Cardiac ventricle; method in brief: as §3
[25] = test system: Canis familiaris; assay: Atrial MAPD90 measured in canine 24-h Infarction model at an cumulative intravenous dose of 2.4 uM/kg; assay type: functional, Canis lupus familiaris, Cardiac atrium; method in brief: as §1
[26] = test system: Canis familiaris; assay: Spontaneous arrhythmias measured in canine 24-h Infarction model at a single intravenous dose of 2.4 uM/kg; assay type: functional, Canis lupus familiaris; method in brief: as §5
[27] = test system: Canis familiaris; assay: QT interval measured in canine just after inducing atrial flutter (AFL) termination by the compound at a dose of 7.2 uM/kg; assay type: functional, Canis lupus familiaris, Heart; method in brief: as §4
[28] = test system: Canis familiaris; assay: Number of canine in which arrhythmias could not be induced at an cumulative intravenous dose of 0.72 uM/kg; assay type: functional, Canis lupus familiaris; method in brief: as §3
[29] = test system: Canis familiaris; assay: Number of canine in which arrhythmias could not be induced at an cumulative intravenous dose of 0.24 uM/kg; assay type: functional, Canis lupus familiaris; method in brief: as §3
[30] = test system: Canis familiaris; assay: Spontaneous arrhythmias measured in canine 24-h Infarction model at an cumulative intravenous dose of 2.4 uM/kg; assay type: functional, Canis lupus familiaris; method in brief: as §5
[31] = test system: Canis familiaris; assay: QT interval measured in canine just after inducing atrial flutter (AFL) termination by the compound at a dose of 4.8 uM/kg; assay type: functional, Canis lupus familiaris, Heart; method in brief: as §4

`CCN(CCCCCC(C)(C)F)CCC[C@H](O)c1ccc(NS(C)(=O)=O)cc1.O=C(O)/C=C/C(=O)O` was tested, and the IVR [1] was 124 beats min-1, the HR [2] was 135 beats min-1 and the BP [3] was 119 mmHg. The VERP [4] was 141 ms, the AERP [5] was 166 ms and the HR [6] was 108 beats min-1. For the same compound, the VERP [7] was 142 ms, the VERP [8] was 144 ms and the No. of canine [9] was 0. For the same compound, the HR [10] was 118 beats min-1, the AERP [11] was 179 ms and the VERP [12] was 185 ms. The No. of canine [13] was 0, the BP [14] was 111 mmHg and the QT interval [15] was 202 ms. It also gave a No. of canine [16] of 1, an AERP [17] of 166 ms and an HR [18] of 128 beats min-1. The VERP [19] was 140 ms, the “Ventricular MAPD90” value [20] was 185 ms and the No. of canine [21] was 0. The AERP [22] was 164 ms, the IVR [23] was 130 beats min-1 and the No. of canine [24] was 0. For the same compound, the “Atrial MAPD90” value [25] was 163 ms, the PVCs [26] was 53 number min-1 and the QT interval [27] was 205 ms. It also gave a No. of canine [28] of 9, a No. of canine [29] of 8 and a PVCs [30] of 73 number min-1. For the same compound, the QT interval [31] was 207 ms.
